Experimental data: article PMC2664388 (Pharmaceutical research, 2008)
Where two headings read alike, the source gives them in different places.

Assays:
[1] = Trans-epithelial electrical resistance; assay type: in vitro ADME, New Zealand albino rabbits; details: transport buffers with or without 5% HP-β-CD, 3h
[2] = Permeation across sclera/choroid/RPE, Valia-Chein side-bi-side cells; details: for Permeability across sclera/choroid/RPE: 150μM in DPBS with 5% HP-β-CD, 37°C
[3] = Corneal permeation, side-bi-side diffusion apparatus; assay type: in vitro ADME, New Zealand albino rabbits; details: for Transcorneal permeability: 150μM in DPBS with 5% HP-β-CD, 34°C
[4] = Aqueous solubility, shake flask method; assay type: physicochemical; details: 25°C, 24h
[5] = ref 21 Serra et al., cited from earlier work
[6] = Phase solubility with HP-β-CD; assay type: physicochemical
[7] = pH solution stability in buffers; assay type: physicochemical
Procedure, shortened: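 Test compound (25 μL of a 1 mg/mL stock) was added to 5 mL of USP buffer pre-equilibrated at 25 or 40°C. Content was measured by RP-HPLC on a C18 column with UV at 284 nm. The mobile phase was 20 mM KH2PO4 (pH 2.5) and acetonitrile at 75:25, run at 1 mL/min.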

[8] = sonicated 15min, equilibration 4 days; ref 29 Tommasini et al.; cited from earlier work
[9] = Stability in ocular tissue homogenates; assay type: in vitro ADME, New Zealand albino rabbits; details: 37°C, after 15h, 1mg/mL protein
[10] = Transscleral permeation, Valia-Chein side-bi-side cells; assay type: in vitro ADME, New Zealand albino rabbits; details: 150μM in DPBS with 5% HP-β-CD, 37°C
[11] = sonicated 15min, equilibration 4 days; ref 29 Tommasini et al.; cited from earlier work; remark: listed apart in the source
[12] = oral administration, cumulative urinary recovery; ref 14 Ameer et al.; cited from earlier work

Compound `CC(O)COC[C@H]1O[C@@H]2O[C@H]3[C@H](O)[C@@H](O)[C@@H](O[C@H]4[C@H](O)[C@@H](O)[C@@H](O[C@H]5[C@H](O)[C@@H](O)[C@@H](O[C@H]6[C@H](O)[C@@H](O)[C@@H](O[C@H]7[C@H](O)[C@@H](O)[C@@H](O[C@H]8[C@H](O)[C@@H](O)[C@@H](O[C@H]1[C@H](O)[C@H]2O)O[C@@H]8COCC(C)O)O[C@@H]7COCC(C)O)O[C@@H]6COCC(C)O)O[C@@H]5COCC(C)O)O[C@@H]4COCC(C)O)O[C@@H]3COCC(C)O` (stereo partly drawn) [HP-β-CD, 2-hydroxypropyl-beta-cyclodextrin] has a TEER of corneas [1] of 5±0.3 KΩcm^2.
For `OCC(O)C(O)C(O)C(O)[14CH2]O` (stereo not drawn) [[^14C]mannitol], the “Mean percent cumulative amount transported per hour across the sclera/choroid/RPE” value ([2]; 0.5 μCi/mL) was 0.1±0.04 percent per hour and the “Mean percent cumulative amount transported per hour across the cornea” value ([3]; 0.5 μCi/mL, 3h experiment) was 1±0.15 percent per hour.
For `COc1ccc([C@@H]2CC(=O)c3c(O)cc(O[C@@H]4O[C@H](CO[C@@H]5O[C@@H](C)[C@H](O)[C@@H](O)[C@H]5O)[C@@H](O)[C@H](O)[C@H]4O)cc3O2)cc1O` [hesperidin, hesperetin 7-rutinoside], the “Permeability across sclera/choroid/RPE” value ([2]; RPE to sclera (R-S) direction) was 1.52±0.78×10^−6 cm/s, the “Permeability across sclera/choroid/RPE” value ([2]; sclera to RPE (S-R) direction) was 0.82±0.69×10^−6 cm/s and the “Saturation Solubility” value ([4]; Water (0% HP-β-CD)) was 4.95 ± 0.99 µg/mL. For the same compound, the “Saturation Solubility” value ([4]; pH 1.21, 200 mM buffer) was 4.15 ± 0.34 µg/mL, the “Saturation Solubility” value ([4]; pH 3.11, 200 mM buffer) was 8.44 ± 0.47 µg/mL and the “Saturation Solubility” value ([4]; pH 5.12, 200 mM buffer) was 5.96 ± 1.92 µg/mL. For the same compound, the “Saturation Solubility” value ([4]; pH 7.48, 200 mM buffer) was 5.26 ± 0.31 µg/mL, the “Saturation Solubility” value ([4]; pH 9.11, 200 mM buffer) was 8.93 ± 0.73 µg/mL and the pKa ([5]; all of the alcoholic hydroxyl groups) was “greater than 11.5”. The pKa ([5]; two phenolic hydroxyl groups) was 10±0.2, the “Fold Increase in solubility” value ([6]; 1 %w/v HP-β-CD) was 9 and the “Hesperidin Solubility” value ([6]; 1 %w/v HP-β-CD in water, 25°C, 24h) was 42.97 ± 4.28 µg/mL. For the same compound, the “Fold Increase in solubility” value ([6]; 2.5 %w/v HP-β-CD) was 18, the “Hesperidin Solubility” value ([6]; 2.5 %w/v HP-β-CD in water, 25°C, 24h) was 83.34 ± 6.34 µg/mL and the “Fold Increase in solubility” value ([6]; 5 %w/v HP-β-CD) was 37. The “Hesperidin Solubility” value ([6]; 5 %w/v HP-β-CD in water, 25°C, 24h) was 169.90 ± 25.36 µg/mL, the “Fold Increase in solubility” value ([6]; 7.5 %w/v HP-β-CD) was 48 and the “Hesperidin Solubility” value ([6]; 7.5 %w/v HP-β-CD in water, 25°C, 24h) was 219.03 ± 15.62 µg/mL. For the same compound, the “Fold Increase in solubility” value ([6]; 10 %w/v HP-β-CD) was 55, the “Hesperidin Solubility” value ([6]; 10 %w/v HP-β-CD in water, 25°C, 24h) was 252.77 ± 8.81 µg/mL and the “Fold Increase in solubility” value ([6]; 15 %w/v HP-β-CD) was 76. For the same compound, the “Hesperidin Solubility” value ([6]; 15 %w/v HP-β-CD in water, 25°C, 24h) was 348.55 ± 5.28 µg/mL, the “Hesperidin Solubility” value ([6]; 20 %w/v HP-β-CD in water, 25°C, 24h) was 431.97 ± 0.43 µg/mL and the “Binding constant (K) with HP-β-CD, 1:1 complex” value ([6]; from phase solubility plot, 25°C, 24h) was 625 ± 78 M⁻¹. For the same compound, the “Stability in aqueous solutions (decrease in hesperidin content)” value ([7]; pH 1.2, 3, 5, 7.4, 25 and 40°C, upto 2 months) was “did not demonstrate any decrease”, the Degradation rate constant ([7]; pH 9, 25°C) was 0.03 day⁻¹ and the Half-life ([7]; pH 9, 25°C) was 23 days. The Degradation rate constant ([7]; pH 9, 40°C) was 0.15 day⁻¹, the Half-life ([7]; pH 9, 40°C) was 4.5 days and the “Binding constant with HP-β-CD” value [8] was 60 M⁻¹. The “Hesperetin generation, or decrease in hesperidin concentrations, in the homogenates” value [9] was “not observed”, the “Permeability across sclera alone” value [10] was 10.2±2.1×10^−6 cm/s and the Transcorneal permeability ([3]; apical to basolateral (A-B)) was 1.11±0.86×10^−6 cm/s. The Transcorneal permeability ([3]; basolateral to apical (B-A)) was 1.16±0.05×10^−6 cm/s, the Intrinsic solubility [11] was 36 µM and the Bioavailability [12] was less than 25%.
